Values after ≈ are worked out from the molar mass of the structure shown. Values belong to the molecule of their own block, whether it stands above or below them.
Columns and labels:
Format in all cases: functional
[1] = tested on: Escherichia coli; test: Antibacterial activity against Escherichia coli isolate 210737 after 18 hrs by CLSI broth microdilution method; details: isolate 210737, 18 h
[2] = tested on: Pseudomonas aeruginosa; test: Selectivity index, ratio of MIC for against IMP-4 producing Pseudomonas aeruginosa isolate 209471 to MIC for against IMP-4 producing Pseudomonas aeruginosa isolate 209471 in presence of BPL
[3] = tested on: Klebsiella pneumoniae; test: Selectivity index, ratio of MIC for against KPC-2 producing Klebsiella pneumoniae isolate 212229 to MIC for against KPC-2 producing Klebsiella pneumoniae isolate 212229 in presence of BPL
[4] = tested on: Escherichia coli; test: Selectivity index, ratio of MIC for against extended-spectrum beta-lactamase producing Escherichia coli isolate 208687 to MIC for extended-spectrum beta-lactamase producing Escherichia coli isolate 208687 in presence of BPL
[5] = tested on: Klebsiella pneumoniae; test: Antibacterial activity against KPC-2 producing Klebsiella pneumoniae isolate 212229 after 18 hrs in presence of BPL by CLSI broth microdilution method; details: isolate 212229, 18 h
Outline: (§1)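 CLSI broth microdilution against clinical isolates (ESBL E. coli, KPC-2 MDR K. pneumoniae, IMP-4 MDR P. aeruginosa; five per species). Iron limitation: Mueller-Hinton broth supplemented with 16 mg/liter 2,2'-bipyridyl to complex iron and induce iron uptake systems. Read-out: MIC.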

[6] = tested on: Klebsiella pneumoniae; test: Antibacterial activity against KPC-2 producing Klebsiella pneumoniae isolate 212232 after 18 hrs by CLSI broth microdilution method; details: isolate 212232, 18 h
[7] = tested on: Klebsiella pneumoniae; test: Antibacterial activity against KPC-2 producing Klebsiella pneumoniae isolate 209735 after 18 hrs in presence of BPL by CLSI broth microdilution method; details: isolate 209735, 18 h; outline: as §1
[8] = tested on: Pseudomonas aeruginosa; test: Antibacterial activity against IMP-4 producing Pseudomonas aeruginosa isolate 207272 after 18 hrs by CLSI broth microdilution method; details: isolate 207272, 18 h
[9] = tested on: Pseudomonas aeruginosa; test: Antibacterial activity against IMP-4 producing Pseudomonas aeruginosa isolate 207272 after 18 hrs in presence of BPL by CLSI broth microdilution method; details: isolate 207272, 18 h; outline: as §1
[10] = tested on: Escherichia coli; test: Antibacterial activity against extended-spectrum beta-lactamase producing Escherichia coli isolate 208687 after 18 hrs in presence of BPL by CLSI broth microdilution method; details: isolate 208687, 18 h; outline: as §1
[11] = tested on: Escherichia coli; test: Antibacterial activity against extended-spectrum beta-lactamase producing Escherichia coli isolate 106342 after 18 hrs in presence of BPL by CLSI broth microdilution method; details: isolate 106342, 18 h; outline: as §1
[12] = tested on: Klebsiella pneumoniae; test: Antibacterial activity against KPC-2 producing Klebsiella pneumoniae isolate 209735 after 18 hrs by CLSI broth microdilution method; details: isolate 209735, 18 h
[13] = tested on: Escherichia coli; test: Antibacterial activity against extended-spectrum beta-lactamase producing Escherichia coli isolate 208687 after 18 hrs by CLSI broth microdilution method; details: isolate 208687, 18 h
[14] = tested on: Pseudomonas aeruginosa; test: Selectivity index, ratio of MIC for against IMP-4 producing Pseudomonas aeruginosa isolate 212886 to MIC for against IMP-4 producing Pseudomonas aeruginosa isolate 212886 in presence of BPL
[15] = tested on: Klebsiella pneumoniae; test: Antibacterial activity against KPC-2 producing Klebsiella pneumoniae isolate 212229 after 18 hrs by CLSI broth microdilution method; details: isolate 212229, 18 h
[16] = tested on: Klebsiella pneumoniae; test: Antibacterial activity against KPC-2 producing Klebsiella pneumoniae isolate 212423 after 18 hrs by CLSI broth microdilution method; details: isolate 212423, 18 h
[17] = tested on: Pseudomonas aeruginosa; test: Antibacterial activity against IMP-4 producing Pseudomonas aeruginosa isolate 209471 after 18 hrs by CLSI broth microdilution method; details: isolate 209471, 18 h
[18] = tested on: Pseudomonas aeruginosa; test: Antibacterial activity against IMP-4 producing Pseudomonas aeruginosa isolate 208247 after 18 hrs in presence of BPL by CLSI broth microdilution method; details: isolate 208247, 18 h; outline: as §1
[19] = tested on: Pseudomonas aeruginosa; test: Antibacterial activity against IMP-4 producing Pseudomonas aeruginosa isolate 212886 after 18 hrs in presence of BPL by CLSI broth microdilution method; details: isolate 212886, 18 h; outline: as §1
[20] = tested on: Pseudomonas aeruginosa; test: Selectivity index, ratio of MIC for against IMP-4 producing Pseudomonas aeruginosa isolate 207272 to MIC for against IMP-4 producing Pseudomonas aeruginosa isolate 207272 in presence of BPL
[21] = tested on: Pseudomonas aeruginosa; test: Antibacterial activity against IMP-4 producing Pseudomonas aeruginosa isolate 209321 after 18 hrs by CLSI broth microdilution method; details: isolate 209321, 18 h
[22] = tested on: Klebsiella pneumoniae; test: Selectivity index, ratio of MIC for against KPC-2 producing Klebsiella pneumoniae isolate 209632 to MIC for against KPC-2 producing Klebsiella pneumoniae isolate 209632 in presence of BPL
[23] = tested on: Escherichia coli; test: Selectivity index, ratio of MIC for against extended-spectrum beta-lactamase producing Escherichia coli isolate 212648 to MIC for extended-spectrum beta-lactamase producing Escherichia coli isolate 212648 in presence of BPL
[24] = tested on: Escherichia coli; test: Antibacterial activity against extended-spectrum beta-lactamase producing Escherichia coli isolate 212648 after 18 hrs in presence of BPL by CLSI broth microdilution method; details: isolate 212648, 18 h; outline: as §1
[25] = tested on: Pseudomonas aeruginosa; test: Selectivity index, ratio of MIC for against IMP-4 producing Pseudomonas aeruginosa isolate 209321 to MIC for against IMP-4 producing Pseudomonas aeruginosa isolate 209321 in presence of BPL
[26] = tested on: Escherichia coli; test: Antibacterial activity against extended-spectrum beta-lactamase producing Escherichia coli isolate 209285 after 18 hrs in presence of BPL by CLSI broth microdilution method; details: isolate 209285, 18 h; outline: as §1
[27] = tested on: Klebsiella pneumoniae; test: Selectivity index, ratio of MIC for against KPC-2 producing Klebsiella pneumoniae isolate 209735 to MIC for against KPC-2 producing Klebsiella pneumoniae isolate 209735 in presence of BPL
[28] = tested on: Escherichia coli; test: Selectivity index, ratio of MIC for against extended-spectrum beta-lactamase producing Escherichia coli isolate 106342 to MIC for extended-spectrum beta-lactamase producing Escherichia coli isolate 106342 in presence of BPL
[29] = tested on: Klebsiella pneumoniae; test: Antibacterial activity against KPC-2 producing Klebsiella pneumoniae isolate 212423 after 18 hrs in presence of BPL by CLSI broth microdilution method; details: isolate 212423, 18 h; outline: as §1
[30] = tested on: Klebsiella pneumoniae; test: Selectivity index, ratio of MIC for against KPC-2 producing Klebsiella pneumoniae isolate 212232 to MIC for against KPC-2 producing Klebsiella pneumoniae isolate 212232 in presence of BPL
[31] = tested on: Pseudomonas aeruginosa; test: Antibacterial activity against IMP-4 producing Pseudomonas aeruginosa isolate 209321 after 18 hrs in presence of BPL by CLSI broth microdilution method; details: isolate 209321, 18 h; outline: as §1
[32] = tested on: Klebsiella pneumoniae; test: Antibacterial activity against KPC-2 producing Klebsiella pneumoniae isolate 209632 after 18 hrs in presence of BPL by CLSI broth microdilution method; details: isolate 209632, 18 h; outline: as §1
[33] = tested on: Escherichia coli; test: Antibacterial activity against extended-spectrum beta-lactamase producing Escherichia coli isolate 212648 after 18 hrs by CLSI broth microdilution method; details: isolate 212648, 18 h
[34] = tested on: Klebsiella pneumoniae; test: Selectivity index, ratio of MIC for against KPC-2 producing Klebsiella pneumoniae isolate 212423 to MIC for against KPC-2 producing Klebsiella pneumoniae isolate 212423 in presence of BPL
[35] = tested on: Escherichia coli; test: Selectivity index, ratio of MIC for against Escherichia coli isolate 210737 to MIC for Escherichia coli isolate 210737 in presence of BPL
[36] = tested on: Escherichia coli; test: Selectivity index, ratio of MIC for against extended-spectrum beta-lactamase producing Escherichia coli isolate 209285 to MIC for extended-spectrum beta-lactamase producing Escherichia coli isolate 209285 in presence of BPL
[37] = tested on: Escherichia coli; test: Antibacterial activity against Escherichia coli isolate 210737 after 18 hrs in presence of BPL by CLSI broth microdilution method; details: isolate 210737, 18 h; outline: as §1
[38] = tested on: Klebsiella pneumoniae; test: Antibacterial activity against KPC-2 producing Klebsiella pneumoniae isolate 209632 after 18 hrs by CLSI broth microdilution method; details: isolate 209632, 18 h
[39] = tested on: Escherichia coli; test: Antibacterial activity against extended-spectrum beta-lactamase producing Escherichia coli isolate 209285 after 18 hrs by CLSI broth microdilution method; details: isolate 209285, 18 h
[40] = tested on: Klebsiella pneumoniae; test: Antibacterial activity against KPC-2 producing Klebsiella pneumoniae isolate 212232 after 18 hrs in presence of BPL by CLSI broth microdilution method; details: isolate 212232, 18 h; outline: as §1
[41] = tested on: Pseudomonas aeruginosa; test: Antibacterial activity against IMP-4 producing Pseudomonas aeruginosa isolate 208247 after 18 hrs by CLSI broth microdilution method; details: isolate 208247, 18 h
[42] = tested on: Pseudomonas aeruginosa; test: Antibacterial activity against IMP-4 producing Pseudomonas aeruginosa isolate 212886 after 18 hrs by CLSI broth microdilution method; details: isolate 212886, 18 h
[43] = tested on: Pseudomonas aeruginosa; test: Antibacterial activity against IMP-4 producing Pseudomonas aeruginosa isolate 209471 after 18 hrs in presence of BPL by CLSI broth microdilution method; details: isolate 209471, 18 h; outline: as §1
[44] = tested on: Pseudomonas aeruginosa; test: Selectivity index, ratio of MIC for against IMP-4 producing Pseudomonas aeruginosa isolate 208247 to MIC for against IMP-4 producing Pseudomonas aeruginosa isolate 208247 in presence of BPL
[45] = tested on: Escherichia coli; test: Antibacterial activity against extended-spectrum beta-lactamase producing Escherichia coli isolate 106342 after 18 hrs by CLSI broth microdilution method; details: isolate 106342, 18 h

MIC [1]: 0.5 µg/mL (≈ 0.776 µM)
MIC [5]: 0.5 µg/mL
MIC [6]: 2 µg/mL (≈ 3.1 µM)
MIC [7]: 0.5 µg/mL
MIC [8]: 32 µg/mL (≈ 49.6 µM)
MIC [9]: 16 µg/mL
MIC [10]: 0.06 µg/mL
MIC [11]: 0.5 µg/mL
MIC [12]: 2 µg/mL (≈ 3.1 µM)
MIC [13]: 0.125 µg/mL (≈ 0.194 µM)
MIC [15]: 1 µg/mL (≈ 1.55 µM)
MIC [16]: 2 µg/mL (≈ 3.1 µM)
MIC [17]: 64 µg/mL (≈ 99.3 µM)
MIC [18]: 16 µg/mL
MIC [19]: 32 µg/mL
MIC [21]: 64 µg/mL (≈ 99.3 µM)
MIC [24]: 0.25 µg/mL
MIC [26]: 0.25 µg/mL
MIC [29]: 1 µg/mL
MIC [31]: 32 µg/mL
MIC [32]: 1 µg/mL
MIC [33]: 0.5 µg/mL (≈ 0.776 µM)
MIC [37]: 0.25 µg/mL
MIC [38]: 1 µg/mL (≈ 1.55 µM)
MIC [39]: 1 µg/mL (≈ 1.55 µM)
MIC [40]: 0.25 µg/mL
MIC [41]: 32 µg/mL (≈ 49.6 µM)
MIC [42]: > 64 µg/mL
MIC [43]: 64 µg/mL
MIC [45]: 1 µg/mL (≈ 1.55 µM)
SMILES: CC(C)C(O/N=C(\C(=O)N[C@@H]1C(=O)N(S(=O)(=O)O)[C@@H]1CSc1nnnn1C)c1csc(N)n1)c1cc(=O)c(O)cn1O (stereo not given in full)
Selectivity Index [2]: 1
Selectivity Index [3]: 2
Selectivity Index [4]: 2
Selectivity Index [14]: >2
Selectivity Index [20]: 2
Selectivity Index [22]: 1
Selectivity Index [23]: 2
Selectivity Index [25]: 2
Selectivity Index [27]: 4
Selectivity Index [28]: 2
Selectivity Index [30]: 8
Selectivity Index [34]: 2
Selectivity Index [35]: 2
Selectivity Index [36]: 4
Selectivity Index [44]: 2

MIC [1]: 0.5 µg/mL (≈ 0.876 µM)
MIC [5]: 1 µg/mL
MIC [6]: 4 µg/mL (≈ 7.01 µM)
MIC [7]: 1 µg/mL
MIC [8]: 16 µg/mL (≈ 28 µM)
MIC [9]: 16 µg/mL
MIC [10]: 0.5 µg/mL
MIC [11]: 0.5 µg/mL
MIC [12]: 4 µg/mL (≈ 7.01 µM)
MIC [13]: 1 µg/mL (≈ 1.75 µM)
MIC [15]: 4 µg/mL (≈ 7.01 µM)
MIC [16]: 2 µg/mL (≈ 3.51 µM)
MIC [17]: 32 µg/mL (≈ 56.1 µM)
MIC [18]: 8 µg/mL
MIC [19]: 16 µg/mL
MIC [21]: 16 µg/mL (≈ 28 µM)
MIC [24]: 1 µg/mL
MIC [26]: 0.5 µg/mL
MIC [29]: 1 µg/mL
MIC [31]: 16 µg/mL
MIC [32]: 1 µg/mL
MIC [33]: 4 µg/mL (≈ 7.01 µM)
MIC [37]: 0.25 µg/mL
MIC [38]: 8 µg/mL (≈ 14 µM)
MIC [39]: 1 µg/mL (≈ 1.75 µM)
MIC [40]: 1 µg/mL
MIC [41]: 16 µg/mL (≈ 28 µM)
MIC [42]: 16 µg/mL (≈ 28 µM)
MIC [43]: 16 µg/mL
MIC [45]: 2 µg/mL (≈ 3.51 µM)
SMILES: CC(C)C(O/N=C(\C(=O)NC1C(=O)N(S(=O)(=O)O)C12CCCC2)c1csc(N)n1)c1cc(=O)c(O)cn1O (stereo not given)
Selectivity Index [2]: 2
Selectivity Index [3]: 4
Selectivity Index [4]: 2
Selectivity Index [14]: 1
Selectivity Index [20]: 1
Selectivity Index [22]: 8
Selectivity Index [23]: 4
Selectivity Index [25]: 1
Selectivity Index [27]: 4
Selectivity Index [28]: 4
Selectivity Index [30]: 4
Selectivity Index [34]: 2
Selectivity Index [35]: 2
Selectivity Index [36]: 2
Selectivity Index [44]: 2
